For series [1], the species on record is Rattus norvegicus. The series is described as follows: Maximum velocity relative to ADP (100) in rat muscle pyruvate kinase was determined. Conditions: in vivo. The format is ADME, organism-based. The method in brief:
(§1)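 Rat muscle, liver and kidney pyruvate kinase isozymes, isolated as before, with ADP analogues as substrate. Optical density change at 340 nm, 22-24 °C, 1 mL. Five or more substrate concentrations. Km and Vmax come from linear Lineweaver-Burk plots, with Vmax relative to ADP (100).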

The species entered for series [2] is Rattus norvegicus. The series is described as follows: Substrate concentration for half maximum-velocity in rat muscle pyruvate kinase was determined. Conditions: in vivo. The format is ADME, organism-based. The method in brief:
as §1

Series [3] is described as follows: Reaction velocity relative to ATP (=1) in yeast hexokinase was determined at 5 mM concentration. The format is ADME. Conditions: 5000 µM.
Series [4] is described as follows: Substrate property, maximum velocity relative to ADP (100) in rat muscle pyruvate kinase was determined. The conditions noted are these: in vitro.
Series [5] is filed under the species Rattus norvegicus. The series is described as follows: Substrate property, maximum velocity relative to ADP (100) in rat muscle pyruvate kinase was determined. The format is ADME, organism-based. Conditions: in vivo. The method in brief: as §1
The species named for series [6] is Rattus norvegicus. The series is described as follows: Substrate property, maximum velocity relative to ADP (100) in rat liver pyruvate kinase was determined. Conditions: in vivo. The format is ADME, organism-based. An outline of the steps: as §1
Series [7] is filed under the species Rattus norvegicus. The series is described as follows: Substrate concentration for half maximum-velocity in rat kidney pyruvate kinase was determined. The format is ADME, organism-based. Conditions: in vivo. The method in brief:
as §1

For series [8], the species on record is Rattus norvegicus. The series is described as follows: Substrate concentration for half maximum- reaction velocity in rat liver pyruvate kinase. It counts as ADME, organism-based. The conditions noted are these: in vivo. The method in brief:
as §1

Series [9] is filed under the species Rattus norvegicus. Nature of the series: Substrate property, maximum velocity relative to ADP (100) in rat kidney pyruvate kinase was determined. It counts as ADME, organism-based. Conditions: in vivo. The method in brief: as §1
The species entered for series [10] is Rattus norvegicus. Nature of the series: Maximum velocity in rat liver adenylate kinase III relative to ATP(=100). It counts as ADME, organism-based. Conditions: in vivo. The method in brief: (§2)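 Rat liver AK II and AK III, isolated as before. Optical density change at 340 nm followed at 22-24 °C in 1 mL. Five or more substrate concentrations; stocks contained equimolar MgCl2. Vmax comes from linear Lineweaver-Burk plots and is expressed relative to ATP (100).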

Series [11] concerns the target GTP:AMP phosphotransferase AK3, mitochondrial (Rattus norvegicus, UniProt P29411). The series is described as follows: Competitive inhibition of adenylate kinase III in rat liver with respect to ATP. It counts as tissue-based. The method in brief: (§3)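 Rat liver adenylate kinase isozymes (AK II, AK III), isolated as before. Read as rate of change in optical density at 340 nm, 22-24 °C, 1 mL final volume. Five or more levels of ATP at each of two inhibitor levels, inhibitor at 1-5 times the inhibition constant. Ki taken from replots of inhibitor concentration vs Lineweaver-Burk slopes. Stocks contained equimolar MgCl2.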

The target of series [12] is Adenylate kinase 2, mitochondrial (Rattus norvegicus, UniProt P29410). The series is described as follows: Competitive inhibition of adenylate kinase II in rat liver with respect to ATP. The format is tissue-based. An outline of the steps:
as §3

The species entered for series [13] is Rattus norvegicus. The series is described as follows: Maximum velocity in rat liver adenylate kinase II relative to ATP(=100). The format is ADME, organism-based. The conditions noted are these: in vivo. The method in brief:
as §2

What is called Km is the substrate concentration at which the rate is half of its maximum. The term Ki denotes the equilibrium dissociation constant of an inhibitor or competing ligand from its target.

GTP:AMP phosphotransferase AK3, mitochondrial, sequence (P29411 whole entry): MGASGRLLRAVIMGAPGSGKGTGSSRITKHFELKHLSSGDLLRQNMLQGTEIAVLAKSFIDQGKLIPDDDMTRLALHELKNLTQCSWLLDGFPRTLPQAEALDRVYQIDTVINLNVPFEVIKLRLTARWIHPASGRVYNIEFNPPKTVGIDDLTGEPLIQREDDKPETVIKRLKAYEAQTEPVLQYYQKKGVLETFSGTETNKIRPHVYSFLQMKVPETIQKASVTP

In the case of `CN(CCCN(C)C(=O)CCCCNc1ncnc2c1ncn2[C@@H]1O[C@H](COP(=O)(O)OP(=O)(O)O)[C@@H](O)[C@H]1O)C(=O)CCCCNC(=O)OCc1ccccc1`, the Vmax in the series listed under Rattus norvegicus [1] was 1.5%. Moreover, the Km in the series filed under Rattus norvegicus [2] was found to be 0.07 mM.

For the compound `CN(CCCN(C)C(=O)CCCCNc1ncnc2c1ncn2[C@@H]1O[C@H](COP(=O)(O)OP(=O)(O)OP(=O)(O)O)[C@@H](O)[C@H]1O)C(=O)CCCCNC(=O)CI`, the “Velocity relative to ATP” value in [3] came out at 0.73.

Regarding `CC(=O)NCCCCCCNc1nc2c(N)ncnc2n1[C@@H]1O[C@H](COP(=O)(O)OP(=O)(O)O)[C@@H](O)[C@H]1O`, the Vmax (in series [4]; in the series listed under Rattus norvegicus [5]) was 0% in each case.

With `CC(=O)N(C)CCCCN(C)c1ncnc2c1ncn2[C@@H]1O[C@H](COP(=O)(O)OP(=O)(O)O)[C@@H](O)[C@H]1O`, the Vmax stood at 21% in the series filed under Rattus norvegicus [6], 18% in the series filed under Rattus norvegicus [9] and 20% in the series listed under Rattus norvegicus [5]. The Km in the series filed under Rattus norvegicus [7] came out at 1.7 mM; in the series filed under Rattus norvegicus [8], 700 µM; in the series filed under Rattus norvegicus [2], 3.6 mM.

On to `Nc1ncnc2c1nc(NCCCCCCCCNC(=O)CI)n2[C@@H]1O[C@H](COP(=O)(O)OP(=O)(O)OP(=O)(O)O)[C@@H](O)[C@H]1O`, for which the “Velocity relative to ATP” value in series [3] was determined as 0.54.

Regarding `CC(=O)N(C)CCCCN(C)c1ncnc2c1ncn2[C@@H]1O[C@H](COP(=O)(O)OP(=O)(O)OP(=O)(O)O)[C@@H](O)[C@H]1O`, the Vmax in the series filed under Rattus norvegicus [10] and in the series filed under Rattus norvegicus [13] was 0% throughout. For the same compound, the Ki in series [11] came out at 900 µM; in series [12], 1.1 mM.

For `CN(CCCCN(C)c1ncnc2c1ncn2[C@@H]1O[C@H](COP(=O)(O)OP(=O)(O)OP(=O)(O)O)[C@@H](O)[C@H]1O)C(=O)CCCNC(=O)CI`, in series [3], the “Velocity relative to ATP” value was 1.2.

Regarding `O=C(CI)NCCCCCCCCNc1ncnc2c1ncn2[C@@H]1O[C@H](COP(=O)(O)OP(=O)(O)OP(=O)(O)O)[C@@H](O)[C@H]1O`, in series [3], the “Velocity relative to ATP” value is listed as 1.8.

For the origin of these results see ChEMBL document CHEMBL1122036, “Use of adenine nucleotide derivatives to assess the potential of exo-active-site-directed reagents as species- or isozyme-specific enzyme inactivators. 3. Synthesis of adenosine 5'-triphosphate derivatives with N6- or 8-substituents bearing iodoacetyl groups” (J Med Chem, 1982).
